21 molecules from ChEMBL document CHEMBL3399928, “Design and synthesis of novel 2-(indol-5-yl)thiazole derivatives as xanthine oxidase inhibitors” (Bioorg Med Chem Lett, 2015) can be followed below.

Series [1] in a line: Inhibition of butter milk Xanthine oxidase using xanthine as substrate preincubated for 3 mins by spectrophotometry. The method in brief:
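Buttermilk xanthine oxidase at 0.05 U/mL in 50 mM phosphate buffer with test compound; reaction started with 200 µM xanthine stock. Uric acid formation read at 293 nm, with linear Vmax over 5 min taken as initial velocity. Inhibition was calculated against the uninhibited rate, and IC50 was taken as the concentration giving 50% inhibition.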

Series [2] is described as follows: Half life in rat liver microsomes. In kind it is ADME.
Series [3] is described as follows: Cytotoxicity against primary rat hepatocytes. In kind it is cell-based, Hepatocyte.
Series [4] can be described thus: Cmax in Sprague-Dawley rat at 10 mg/kg, po. Format: ADME, organism-based. Also on record: dose 10 mg/kg, route oral. The conditions noted are these: in vivo. The method in brief:
(§1)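 Single oral dose of 10 mg/kg in Sprague-Dawley rats; plasma followed over 24 h; Cmax, Tmax, AUC, half-life and bioavailability derived from the plasma profile; n = 3.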

A short description of series [5]: AUC (0 to last) in Sprague-Dawley rat at 10 mg/kg, po. Format: ADME, organism-based. Set-up: time 0 - last, dose 10 mg/kg, route oral. Conditions: plasma. The method, boiled down:
as §1

The nature of series [6]: Half life in Sprague-Dawley rat at 2 mg/kg, iv. In kind it is ADME, organism-based. Set-up: dose 2 mg/kg, route intravenous. Conditions: in vivo. The method in brief: (§2)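 Single intravenous dose of 2 mg/kg in Sprague-Dawley rats; AUC, half-life, clearance and Vd derived from the plasma profile; n = 3.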
The nature of series [7]: Clearance in Sprague-Dawley rat at 2 mg/kg, iv. Conditions: in vivo. Format: ADME, organism-based. Set-up: dose 2 mg/kg, route intravenous. The method, boiled down: as §2
Series [8] is described as follows: Volume of distribution in Sprague-Dawley rat at 2 mg/kg, iv. The conditions noted are these: in vivo. In kind it is ADME, organism-based. Also on record: dose 2 mg/kg, route intravenous. The method in brief: as §2
Series [9] in a line: Tmax in Sprague-Dawley rat at 10 mg/kg, po. Format: ADME, organism-based. Conditions: in vivo. Also on record: dose 10 mg/kg, route oral. The method in brief: as §1
Series [10] is described as follows: AUC (0 to last) in Sprague-Dawley rat at 2 mg/kg, iv. Format: ADME, organism-based. Set-up: dose 2 mg/kg, route intravenous, time 0 - last. The conditions noted are these: plasma. The method, boiled down: as §2
Series [11] deals with Rattus norvegicus. Nature of the series: Inhibition of uric acid production in Sprague-Dawley rat at 10 mg/kg, po measured 1 hr post dose. In kind it is functional. The method in brief:
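Male SD rats (about 200 g) received potassium oxonate 300 mg/kg i.p. in 0.8% carboxymethylcellulose. One hour later, compound at 10 mg/kg in PEG400/ethanol (2:1) was given orally, and blood was sampled 1 h after dosing. Plasma uric acid was scaled with the normal group as 100% and the oxonate control as 0% inhibition. ANOVA with Dunnett's post-test was used.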

Series [12] is described as follows: AUC (0 to infinity) in Sprague-Dawley rat at 2 mg/kg, iv. Format: ADME, organism-based. The conditions noted are these: plasma. Also on record: time infinity, dose 2 mg/kg, route intravenous. The method in brief:
as §2

Series [13] can be described thus: AUC (0 to infinity) in Sprague-Dawley rat at 10 mg/kg, po. In kind it is ADME, organism-based. Also on record: time infinity, dose 10 mg/kg, route oral. Conditions: plasma. The method in brief:
as §1

Series [14] in a line: Oral bioavailability in Sprague-Dawley rat at 10 mg/kg. The conditions noted are these: in vivo. In kind it is ADME, organism-based. The method in brief: as §1
Series [15] can be described thus: Half life in Sprague-Dawley rat at 10 mg/kg, po. Format: ADME, organism-based. Also on record: dose 10 mg/kg, route oral. Conditions: in vivo. The method, boiled down: as §1
Series [16] deals with Plasma. Briefly: Plasma concentration in Sprague-Dawley rat at 10 mg/kg, po. Format: ADME, organism-based. The conditions noted are these: in vivo. Set-up: dose 10 mg/kg, route oral. The method in brief: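 Oral dose of 10 mg/kg in Sprague-Dawley rats; plasma concentration measured 1 h after administration.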

`Cc1nc(-c2ccc3c(ccn3CC(C)C)c2)sc1C(=O)O` gave an IC50 in [1] of 110 nM. Besides, the half-life in [2] came to 0.458 h.
In the same order, the values of `Cc1nc(-c2ccc3c(c2)c(Cl)cn3CC(C)C)sc1C(=O)O` are 5.7 nM and 0.103 h.
For `Cc1nc(-c2ccc3c(c2)c(Cl)cn3C(C)C)sc1C(=O)O`, the IC50 in [1] was 7.3 nM. Also, the half-life in [2] came out at 1.6 h.
In the same order, the values of `Cc1nc(-c2ccc3c(c2)c(Cl)c(C)n3CC(C)C)sc1C(=O)O` are 16 nM and 0.11 h.
In series [1], `Cc1nc(-c2ccc3c(c2)c([N+](=O)[O-])cn3C(C)C)sc1C(=O)O` yielded an IC50 of 4.2 nM. Further, the half-life in series [2] was 1.32 h.
As for `COCCn1cc([N+](=O)[O-])c2cc(-c3nc(C)c(C(=O)O)s3)ccc21`, in [1], the IC50 came to 12 nM.
In the case of `Cc1nc(-c2ccc3c(c2)c(C#N)cn3CC(C)C)sc1C(=O)O`, in series [1], the IC50 is 5.5 nM. The molecule also returned a half-life in series [2] of 1.76 h. Besides, in [3], it took 82000 nM to reach half-maximal cytotoxicity (CC50).
For the molecule `CC(C)n1cc(C#N)c2cc(-c3ncc(C(=O)O)s3)ccc21`, the IC50 in series [1] is 4.4 nM. The molecule further had a Cmax in series [4] of 940 ng/mL. Moreover, the AUC(0-t) in series [5] came to 5390 ng·h/mL.
With `CC(C)n1cc(C#N)c2cc(-c3nc(C(F)(F)F)c(C(=O)O)s3)ccc21`, in [1], the IC50 was 895 nM.
As for `COc1nc(-c2ccc3c(c2)c(C#N)cn3C(C)C)sc1C(=O)O`, in [1], half-maximal inhibition (IC50) required 90 nM.
In the case of `Cc1nc(-c2ccc3c(c2)c(C#N)cn3C(C)C)sc1C(=O)O`, in series [1], half-maximal inhibition (IC50) was put at 3.5 nM. Besides, the half-life in [6] was 4.37 h; in series [15], 7.95 h. Moreover, the clearance in [7] was 2.69 mL/min/kg. The Vd in [8] came to 0.635 L/kg. For the same molecule, the Cmax in series [4] was determined as 3980 ng/mL. In addition, the time to peak (Tmax) in series [9] is 6 h. Besides, the AUC(0-t) in [10] was determined as 12400 ng·h/mL; in series [5], 47300 ng·h/mL. The molecule further came in with an inhibition in vivo at 10 mg/kg in series [11] of 60%. Further, the AUC(0-inf) in [12] turned out to be 12500 ng·h/mL; in series [13] it was 52900 ng·h/mL. Further, in series [14], the bioavailability came out at 84.3%. In addition, in series [3], the CC50 turned out to be 200000 nM.
`Cc1nc(-c2ccc3c(c2)c(C#N)c(C)n3C(C)C)sc1C(=O)O` had an IC50 in [1] of 10.7 nM. Also, the inhibition in vivo at 10 mg/kg in series [11] turned out to be 8.6%.
The corresponding values for `Cc1nc(-c2ccc3c(c2)c(C#N)cn3C(C)CF)sc1C(=O)O` (configuration not stated) are 4.9 nM and 22.3%.
In the same order, the values of `Cc1nc(-c2ccc3c(c2)c(C#N)cn3C(C)CO)sc1C(=O)O` (configuration not stated) are 3 nM and 8.5%.
In the same order, the values of `COCC(C)n1cc(C#N)c2cc(-c3nc(C)c(C(=O)O)s3)ccc21` (configuration not stated) are 9 nM and 14.1%.
Consider `Cc1nc(-c2ccc3c(c2)c(C#N)cn3CCS(C)(=O)=O)sc1C(=O)O`, for which half-maximal inhibition in series [1] (IC50) was put at 12.3 nM. In series [11], this molecule gave an inhibition in vivo at 10 mg/kg of 0%. The molecule further registered a Cp in series [16] of less than 20 ng/mL.
In the case of `CC(=O)NCCn1cc(C#N)c2cc(-c3nc(C)c(C(=O)O)s3)ccc21`, in series [1], the IC50 was found to be 5.6 nM. Moreover, testing at 10 mg/kg in series [11] gave an inhibition in vivo of 0%. Also, in [16], the Cp is less than 20 ng/mL.
Take `Cc1nc(-c2ccc3c(c2)c(C#N)cn3CCNS(C)(=O)=O)sc1C(=O)O`: it took 6 nM to reach half-maximal inhibition in series [1] (IC50). In [11], this molecule registered an inhibition in vivo at 10 mg/kg of 0%.
In the same order, the values of `Cc1nc(-c2ccc3c(c2)c(C#N)cn3Cc2ccccc2)sc1C(=O)O` are 3.9 nM and 10%.
The corresponding values for `Cc1nc(-c2ccc3c(c2)c(C#N)cn3Cc2ccc(F)cc2F)sc1C(=O)O` are 8.6 nM and 16%.
Consider `Cc1nc(-c2ccc(OCC(C)C)c(C#N)c2)sc1C(=O)O` [FEBUXOSTAT], for which, in [1], the IC50 was 3.1 nM. The peak level in series [4] (Cmax) was 16400 ng/mL. Also, the half-life in series [2] amounted to 2.9 h. In [5], this molecule gave an AUC(0-t) of 61500 ng·h/mL.
